Experimental data reported in PubChem BioAssay.
The source made the active and inactive calls.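 The calls were made as follows, unless noted: active = Her2 level under about 52% in both replicate screens, with viability over 70% of control (limit read from the data); inconclusive = Her2 under the limit in one screen only, or viability under 70%; inactive = Her2 level above the set limit.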

Columns and labels:
[1] = reducers of endogenous Her2 protein level, primary screen, SKBR3 breast tumor cells, AlphaScreen, ATP viability (AID 461); conditions: 18-24 h, measured here: SKBR3 viability, ATP luminescence, at 10 µM;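 as to Her2 level: lower value means less Her2 protein in the cells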;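 as to viability: percent of carrier control wells set as 100% viability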
[2] = molecular target: Receptor tyrosine-protein kinase erbB-2 (Homo sapiens) (UniProt P04626); assay: as above; conditions: 18-24 h, at 10 µM, stronger effect = lower value
Sequence of Receptor tyrosine-protein kinase erbB-2 (Homo sapiens) (P04626 whole entry, looked up): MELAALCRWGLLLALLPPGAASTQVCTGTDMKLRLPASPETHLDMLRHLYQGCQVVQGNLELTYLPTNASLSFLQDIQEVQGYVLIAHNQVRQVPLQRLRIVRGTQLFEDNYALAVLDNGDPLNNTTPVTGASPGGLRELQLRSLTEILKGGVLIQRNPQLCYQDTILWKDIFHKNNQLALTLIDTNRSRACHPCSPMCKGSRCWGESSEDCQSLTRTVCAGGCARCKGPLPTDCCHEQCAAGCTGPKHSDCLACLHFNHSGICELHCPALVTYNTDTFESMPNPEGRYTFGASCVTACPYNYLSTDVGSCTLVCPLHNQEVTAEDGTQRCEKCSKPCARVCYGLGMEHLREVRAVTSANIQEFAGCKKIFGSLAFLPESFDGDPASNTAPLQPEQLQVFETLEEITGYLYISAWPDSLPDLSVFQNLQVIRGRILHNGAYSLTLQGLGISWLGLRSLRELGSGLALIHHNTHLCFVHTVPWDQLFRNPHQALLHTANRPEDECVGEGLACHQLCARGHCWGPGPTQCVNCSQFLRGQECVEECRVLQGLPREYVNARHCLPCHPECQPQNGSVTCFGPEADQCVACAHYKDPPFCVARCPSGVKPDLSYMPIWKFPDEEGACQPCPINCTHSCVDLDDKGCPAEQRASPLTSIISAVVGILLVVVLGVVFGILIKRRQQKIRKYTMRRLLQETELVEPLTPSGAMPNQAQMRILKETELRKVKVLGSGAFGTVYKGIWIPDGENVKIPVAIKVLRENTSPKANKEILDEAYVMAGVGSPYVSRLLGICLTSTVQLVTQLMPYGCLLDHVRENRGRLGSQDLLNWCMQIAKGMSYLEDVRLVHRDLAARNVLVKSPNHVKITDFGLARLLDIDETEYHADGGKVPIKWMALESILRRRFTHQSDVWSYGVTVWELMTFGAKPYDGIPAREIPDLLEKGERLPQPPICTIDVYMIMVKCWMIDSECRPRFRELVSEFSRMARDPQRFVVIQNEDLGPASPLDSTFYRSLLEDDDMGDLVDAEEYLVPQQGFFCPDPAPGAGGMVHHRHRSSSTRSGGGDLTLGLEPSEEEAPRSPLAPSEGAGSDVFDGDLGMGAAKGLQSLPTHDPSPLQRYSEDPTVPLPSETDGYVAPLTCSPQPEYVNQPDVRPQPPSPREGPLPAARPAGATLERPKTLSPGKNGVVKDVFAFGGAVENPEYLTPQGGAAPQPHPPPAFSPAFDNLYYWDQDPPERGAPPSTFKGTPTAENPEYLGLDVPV

[3] = SK-BR-3 cell growth inhibitors, pilot screen, 24 h, human (AID 572;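 active = viability at or below 10% of carrier control in both of two separate runs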;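 also: compound exposure lasted between 18 and 24 h rather than exactly 24 h; 100% = carrier-treated control wells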); conditions: SK-BR-3 viability, CellTiter-Glo luminescence, at 10 µM, stronger effect = lower value
[4] = HUVEC growth inhibition – cell-based, human, primary screen (AID 575;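 active = viability at or below 30% in both replicate assays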;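 also: 100% = median of untreated cell wells with 0.1% DMSO on each plate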); conditions: HUVEC proliferation, CellTiter-Glo luminescence, 72 h; at 10 µM; stronger effect = lower value
How it was run: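 Assay system: primary human umbilical vein endothelial cells / Buffer or medium: endothelial basal medium with 2% FBS plus growth supplements / Compound dosing: one dose, 10 µM final, 0.1% DMSO / Timing: 72 h treatment at 37 °C / Signal: CTG luminescence / Benchmarks: 32 DMSO-only cell-control wells (high), 32 MePR drug-control wells (low) per plate / Plate: collagen-coated 384-well format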

[5] = growth inhibitors of H69AR lung tumor, primary screen, human, duplicate replicates (AID 580;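 active = viability at or under a set limit in both replicates, limit being median viability minus 3 SD, cut at about 48% in these data, passing the limit was not always enough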;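 also: 100% = mean luminescence of untreated wells and 0% = no signal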); conditions: H69AR lung tumor cells viability, ATP luminescence, 72 h; at 10 µM; stronger effect = lower value
[6] = reversal of MRP1-mediated doxorubicin resistance, pilot screen, H69AR cells, doxorubicin co-treatment (AID 601;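 active = viability loss from added drug above about 55%, and viability with drug at most 40%, in both replicates, limit read from the data, passing the limit was not always enough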); conditions: CellTiter-Glo, 72 h, at 10 µM; for differential viability (reversal): stronger effect = higher value
[7] = 384-well plate pilot, post-Golgi transport modulator project, inhibition of yeast transport mutant growth (AID 636; in the data active = inhibition above about 31%); conditions: absorbance 615 nm, about 18 h, stronger effect = higher value
[8] = growth suppression of yeast trafficking mutant, preliminary HTS, modulators of trafficking downstream of Golgi apparatus project, 1536-format plate, OD 615 nm (AID 637; in the data active = inhibition above about 30%); conditions: yeast transport mutant growth, absorbance 615 nm, 18 h; stronger effect = higher value
[9] = H69AR cells + 2 uM doxorubicin, measured here: viability with 2 uM doxorubicin, stronger effect = lower value
[10] = H69AR cells, compound alone cytotoxicity

Row | SMILES | viability [1] | Her2 level [2] | viability [3] | viability [4] | viability [5] | differential viability (reversal) ([6]; H69AR cells + 2 uM doxorubicin) | viability [6, 9] | viability [6, 10] | inhibition [7] | inhibition [8]
1 | COc1ccc(Cn2c(CCCO)nc3ccccc32)cc1OC | 98.5% | 97.5% (inactive) | 98.5% (inactive) | 105% (inactive) | 102% (inactive) | 14.2% (inactive) | 88% | 102% | -7.67% (inactive) | -3.17% (inactive)
2 | Cc1ccccc1-c1nc(CN2CCC(C(=O)NCCCN3CCCC3)CC2)c(C)o1 | 81.5% | 91.5% (inactive) | 81.5% (inactive) | 63% (inactive) | 98.2% (inactive) | 8.91% (inactive) | 89.3% | 98.2% | 1.32% (inactive) | 0.55% (inactive)
3 | Cn1c(=O)n(Cc2ccc(F)cc2)c(=O)c2c1nc1n2CCCN1Cc1ccccc1 | 88.5% | 80.5% (inactive) | 88.5% (inactive) | 78.4% (inactive) | 70.1% (inactive) | 37.5% (inactive) | 32.6% | 70.1% | 0% (inactive) | 1.33% (inactive)
4 | COC(=O)Nc1sc2c(c1C(=O)N1CCOCC1)CCC(C)C2 (stereo not given) | 89.5% | 88.5% (inactive) | 89.5% (inactive) | 79.7% (inactive) | 93.9% (inactive) | -1.66% (inactive) | 95.6% | 93.9% | -2.89% (inactive) | 26% (inactive)
5 | Cc1oc2c(CN3CCOCC3)c(O)ccc2c(=O)c1-c1ccc(Br)cc1 | 85% | 114% (inactive) | 85% (inactive) | 91.8% (inactive) | 90.4% (inactive) | 4.38% (inactive) | 86% | 90.4% | -0.91% (inactive) | -2.67% (inactive)
6 | COC(=O)c1cc2ccsc2n1Cc1nc(-c2ccc(OC)cc2)oc1C | 85.5% | 82% (inactive) | 85.5% (inactive) | 67.5% (inactive) | 83.6% (inactive) | -12% (inactive) | 95.6% | 83.6% | 0.13% (inactive) | -4.67% (inactive)
7 | Cc1nnc(SCc2nc3ccccc3s2)n1-c1ccccc1 | 88% | 83% (inactive) | 88% (inactive) | 75.4% (inactive) | 76% (inactive) | -5.34% (inactive) | 81.3% | 76% | -6% (inactive) | -0.48% (inactive)
8 | COC(=O)c1c(C)oc2ccc(NS(=O)(=O)c3cccs3)cc12 | 106% | 94.5% (inactive) | 106% (inactive) | 59% (inactive) | 78.9% (inactive) | -21.9% (inactive) | 101% | 78.9% | -1.32% (inactive) | 5.9% (inactive)
9 | Cc1ccc(C)c(-c2nc3cc(N)ccc3o2)c1 | 78.5% | 106% (inactive) | 78.5% (inactive) | 46.6% (inactive) | 102% (inactive) | 8.46% (inactive) | 93.8% | 102% | -1.18% (inactive) | -6.03% (inactive)
10 | CCCn1c(O)c(CN2CCCC(C)C2)c(C)c(C#N)c1=O (stereo not given) | 102% | 87.5% (inactive) | 102% (inactive) | 86.8% (inactive) | 107% (inactive) | 15.3% (inactive) | 92.2% | 107% | -5.87% (inactive) | 5.32% (inactive)
11 | CCOC(=O)CNC(=O)Nc1nnc(-c2ccc(OCC)cc2)o1 | 99% | 92% (inactive) | 99% (inactive) | 105% (inactive) | 98.3% (inactive) | 8% (inactive) | 90.3% | 98.3% | -1.08% (inactive) | -3.02% (inactive)
12 | CCOc1ccccc1NS(=O)(=O)c1c(C)noc1C | 97.5% | 93.5% (inactive) | 97.5% (inactive) | 91.3% (inactive) | 109% (inactive) | 16.6% (inactive) | 92.1% | 109% | -3.42% (inactive) | -0.95% (inactive)
13 | Cc1cc(C)n(C(=O)CNC(=O)C2COc3ccccc3O2)n1 (stereo not given) | 122% | 97.5% (inactive) | 122% (inactive) | 87.2% (inactive) | 97.1% (inactive) | 3.57% (inactive) | 93.5% | 97.1% | -4.74% (inactive) | -1.59% (inactive)
14 | C[C@H](NC(=O)OC(C)(C)C)C(=O)NCC1CCC(C(=O)O)CC1 (stereo not given in full) | 101% | 97% (inactive) | 101% (inactive) | 103% (inactive) | 108% (inactive) | 11.7% (inactive) | 96.4% | 108% | -5.73% (inactive) | -1.29% (inactive)
15 | CCC(=O)N1CCc2cc(Br)cc(S(=O)(=O)N3CCCCCC3)c21 | 88.5% | 87% (inactive) | 88.5% (inactive) | 97.2% (inactive) | 95.5% (inactive) | 2.03% (inactive) | 93.4% | 95.5% | -3.03% (inactive) | 4.91% (inactive)
16 | CCC(Sc1nc(-c2ccccc2)c(C#N)c(=O)[nH]1)C(=O)Nc1cc(C)on1 (stereo not given) | 90.5% | 111% (inactive) | 90.5% (inactive) | 83% (inactive) | 101% (inactive) | 0.62% (inactive) | 101% | 101% | -1.54% (inactive) | -8.67% (inactive)
17 | Nc1nc(CSCc2ccccc2)nc(N2CCOCC2)n1 | 99.5% | 93.5% (inactive) | 99.5% (inactive) | 109% (inactive) | 95% (inactive) | 5.8% (inactive) | 89.2% | 95% | -5.27% (inactive) | -8.67% (inactive)
18 | O=C(Nc1c(-c2ccccc2)nc2ccccn12)c1ccco1 | 95% | 106% (inactive) | 95% (inactive) | 109% (inactive) | 103% (inactive) | 16.5% (inactive) | 86.9% | 103% | -0.92% (inactive) | -4.55% (inactive)
19 | COc1ccc(Oc2nc(Oc3ccc(OC)cc3)nc(Oc3ccc(OC)cc3)n2)cc1 | 104% | 102% (inactive) | 104% (inactive) | 95.6% (inactive) | 94.6% (inactive) | 6.92% (inactive) | 87.7% | 94.6% | -0.93% (inactive) | -5.81% (inactive)
20 | Cn1c(Cl)nc2ccccc21 | 115% | 96% (inactive) | 115% (inactive) | 90.7% (inactive) | 94.8% (inactive) | -5.28% (inactive) | 100% | 94.8% | -0.53% (inactive) | 0.97% (inactive)
21 | O=C(O)c1oc2ccccc2c1-n1cccc1 | 102% | 86.5% (inactive) | 102% (inactive) | 102% (inactive) | 96.8% (inactive) | -0.995% (inactive) | 97.8% | 96.8% | -4.8% (inactive) | 0.16% (inactive)
22 | CCCN1CCN(CCCNC(=O)Cn2nc(-c3ccc(Cl)cc3)ccc2=O)CC1 | 86% | 93.5% (inactive) | 86% (inactive) | 104% (inactive) | 101% (inactive) | 10.3% (inactive) | 90.6% | 101% | -2.76% (inactive) | 2.42% (inactive)
23 | CCCCN(CCCC)C(=O)CN(C)S(=O)(=O)c1ccc2c(c1)n(C)c(=O)c(=O)n2C | 99.5% | 86% (inactive) | 99.5% (inactive) | 113% (inactive) | 96.1% (inactive) | 3.39% (inactive) | 92.7% | 96.1% | -2.24% (inactive) | 2.38% (inactive)
24 | CCCCc1c(O)nc(SCCN(C)C)n(-c2ccccc2)c1=O | 93.5% | 110% (inactive) | 93.5% (inactive) | 99.5% (inactive) | 102% (inactive) | 2.55% (inactive) | 99% | 102% | -1.18% (inactive) | 2.62% (inactive)
25 | CCc1ccccc1NC(=O)CSc1ncn[nH]1 | 101% | 124% (inactive) | 101% (inactive) | 97.9% (inactive) | 103% (inactive) | 8.47% (inactive) | 94% | 103% | -1.82% (inactive) | -6.33% (inactive)
26 | Cc1cc(C(F)F)n2ncc(C(=O)NC3CCCCCC3)c2n1 | 89.5% | 86% (inactive) | 89.5% (inactive) | 78.1% (inactive) | 89.9% (inactive) | -0.225% (inactive) | 90.2% | 89.9% | -4.74% (inactive) | 8.69% (inactive)
27 | C(=C\c1ccccc1)/CN1CCN(Cc2ccc3c(c2)OCCO3)CC1 | 85% | 91.5% (inactive) | 85% (inactive) | 105% (inactive) | 93% (inactive) | 4.42% (inactive) | 88.6% | 93% | -3.77% (inactive) | 1.15% (inactive)
28 | O=C(c1ccccc1Oc1nnnn1-c1ccccc1)N1CCOCC1 | 89.5% | 84% (inactive) | 89.5% (inactive) | 67.6% (inactive) | 79.6% (inactive) | 7.74% (inactive) | 71.9% | 79.6% | -2.31% (inactive) | -5.67% (inactive)
29 | Cc1nnc2sc(-c3cccc(NC(=O)c4cccnc4)c3)nn12 | 87.5% | 104% (inactive) | 87.5% (inactive) | 90.2% (inactive) | 87.8% (inactive) | -8.91% (inactive) | 96.7% | 87.8% | -2.7% (inactive) | 36.7% (active)
